# Experimental data of several laboratories.
# Protocols differ between the studies behind these lines.
# Medium: plasma
Compound,system,conditions,measurement,result
Cc1ccc(C(=O)N(CCCN)[C@@H](c2oc3cc(Cl)ccc3c(=O)c2Cc2ccccc2)C(C)C)cc1,human,"intravenous, 5 mg/m², single dose, patients, infusion",AUC,8960 ng·h/mL
COCCOc1cnc2ccn([C@H](C)c3nnc4c(F)cc(-c5cnn(C)c5)cn34)c(=O)c2c1,human,"oral, 400 mg, multiple doses, once daily, patients",AUC(0-t),49600 ng·h/mL
CC(C)(O)c1ccccc1-c1ccc2[nH]c(/C=C/c3ccc(C(F)(F)F)cc3)nc2c1,male human,"oral, 225 mg, single dose, fasted, healthy volunteers",AUC(0-t),27900 ng·h/mL
COc1cc(C(=O)NC2CCN(C)CC2)c(F)cc1Nc1ncc(C(F)(F)F)c(Oc2cccc3c2C(=O)N(C)C3)n1,human,"oral, 50 mg, multiple doses, once daily, steady state, patients",AUC,4.89 µM·h
COc1ccc([C@@H]2CN(C(=O)[C@@H](O)CO)C[C@@]2(C)[C@@H](C)O)cc1OC1CN(c2ccc(C)cn2)C1,human,"oral, 10 mg, single dose, healthy volunteers",AUC(0-t),2750 ng·h/mL
CCc1nc2c(C)cc(N3CCN(CC(=O)N4CC(O)C4)CC3)cn2c1N(C)c1nc(-c2ccc(F)cc2)c(C#N)s1,human,"oral, 20 mg, single dose, fed, healthy volunteers",AUC(0-inf),500 ng·h/mL
Cn1cc(-c2ccc(S(=O)(=O)[C@@H]3C[C@@H](C(=O)NC4(C#N)CC4)N(C(=O)C4(C(F)(F)F)CC4)C3)c(C(F)(F)F)c2)cn1,human,"oral, 300 mg, single dose, fasted, healthy volunteers",AUC(0-inf),21000 ng·h/mL
CO[C@H]1CC[C@H](N2C(=O)CNc3ncc(-c4ccc(C(C)(C)O)nc4)nc32)CC1,human,"oral, 60 mg, multiple doses, patients",AUC(0-t),2950 ng·h/mL
CC(C)n1cc(C#N)c2cc(-n3cc(C(=O)O)cn3)ccc21,human,"oral, 100 mg, single dose, fasted, healthy volunteers",AUC(0-inf),19600 ng·h/mL
Cn1c(=O)oc2ccc(-c3ccc(C[C@@H](C#N)NC(=O)[C@@H]4CNCCCO4)cc3)cc21,male human,"oral, 15 mg, single dose, healthy volunteers",AUC,4.17 µM·h
CO[C@@H]1[C@H](OC(=O)N2CC(CCN3CCOCC3)C2)CC[C@]2(CO2)[C@H]1[C@@]1(C)O[C@@H]1CC=C(C)C,human,"subcutaneous, 4.8 mg, single dose, healthy volunteers",AUC(0-t),21.6 ng·h/mL
